Only some compounds are listed: those with a hit (about 2.1% of all), similar ones and a draw of the others.
HTR2A ag: activates the mouse 5-HT2A serotonin receptor; P35363; CHO-K1 mHTR2A beta-arrestin complementation, luminescence; percent of 30 µM serotonin response; activation, % at 7.6 µM; 360,000 tested, 0.66% active;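 active means activation above a run cutoff, the mean activation of all tested compounds plus 3 SD, cut at about 14% in these data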;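 further: 0% = plate median of compound wells and 100% = 30 µM serotonin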
Target sequence (P35363 whole entry, looked up): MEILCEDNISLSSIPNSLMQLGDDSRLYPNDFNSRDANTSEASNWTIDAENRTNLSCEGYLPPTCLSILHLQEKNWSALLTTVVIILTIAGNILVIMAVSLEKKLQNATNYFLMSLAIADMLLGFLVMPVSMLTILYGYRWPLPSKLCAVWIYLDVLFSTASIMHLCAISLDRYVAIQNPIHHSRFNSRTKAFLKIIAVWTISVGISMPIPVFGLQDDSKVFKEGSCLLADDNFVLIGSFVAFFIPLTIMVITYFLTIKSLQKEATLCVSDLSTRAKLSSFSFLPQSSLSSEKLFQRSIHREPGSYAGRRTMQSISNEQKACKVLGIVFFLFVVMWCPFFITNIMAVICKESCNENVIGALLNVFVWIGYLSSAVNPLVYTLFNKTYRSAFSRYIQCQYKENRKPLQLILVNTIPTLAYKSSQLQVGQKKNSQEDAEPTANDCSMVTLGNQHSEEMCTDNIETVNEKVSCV
EBI2 block: blocks human EBI2 receptor beta-arrestin signaling | P32249 | EBI2 beta-arrestin recruitment, luminescence, 7a,25-OHC stimulated | inhibition, % at 5 µM | 360,000 tested, 0.81% active; in the data active means inhibition above about 38%;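 further: enzyme fragment complementation signal reports receptor beta-arrestin coupling in cells; 0% = agonist plus DMSO wells and 100% = wells without agonist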
CCR6 antag: antagonists of human CCR6 receptor. CHO-K1 CCR6 PathHunter beta-arrestin, luminescence, CCL20-stimulated. AID 493098. inhibition, % at 20 µM. P51684. 340,000 tested, 0.49% active;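 active means compounds whose inhibition of the agonist-driven luminescence signal at 20 µM reaches about 50%, limit read from the data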;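 further: cells stimulated with CCL20 at 14 nM final; plate controls were DMSO with CCL20 for no effect and DMSO without agonist for full effect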
APJ agonist: activates the human apelin receptor APJ | activation, % at 20 µM | 330,000 tested, 0.11% active | CHO-K1 APJ PathHunter beta-arrestin, luminescence; 0% DMSO wells, 100% apelin | AID 2520 | P35414;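 active means activation more than six SD over the plate average, tested at 20 µM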;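 further: 0% = DMSO alone and 100% = apelin-13 at 10 nM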
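Assay system: engineered CHO-K1 APJ arrestin reporter cells; Amount: 1000 CHO-K1 reporter cells seeded per well; Dosing: one dose, 20 µM compound, 1% DMSO; Times: compound stimulation 90 min at 25 °C, detection 60 min; Measured by: luminescent beta-gal fragment complementation, chemiluminescent substrate; Read-out: APJ–arrestin association signal; Controls: DMSO vs Apelin-13 10 nM.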
APJ antagonist: APJ receptor antagonism. CHO-K1 APJ beta-arrestin complementation, luminescence. P35414. 330,000 tested, 0.32% active. inhibition, % at 20 µM;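 active means inhibition above about 40% at 20 µM, limit read from the data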;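 further: cells challenged with 10 nM apelin-13 agonist together with compound; plate controls were apelin-13 plus DMSO wells for no effect and DMSO wells lacking apelin-13 for full effect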
CXCR6 block: blocks human CXCR6 beta-arrestin recruitment; O00574; inhibition, % at 20 µM; AID 602244; 360,000 tested, 0.36% active; CHO-K1 PathHunter CXCR6 beta-arrestin, luminescence; in the data active means inhibition above about 34%, passing the limit was not always enough;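 further: antagonist mode with CXCL16 agonist at 10 nM final; 0% = 10 nM CXCL16 with DMSO and 100% = unstimulated wells without agonist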
APJ ag conf: APJ receptor agonism confirmation; shares compounds with APJ agonist; CHO-K1 APJ PathHunter beta-arrestin, luminescence; activation, % at 20 µM; 310 tested, 10% active;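 active means activation above 40%, taking the highest of four retests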;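 further: plate controls were DMSO wells for no effect and apelin-13 at 10 nM for full effect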
Active calls of the source: *; . = no result given.

SMILES	HTR2A ag	EBI2 block	CCR6 antag	APJ agonist	APJ antagonist	CXCR6 block	APJ ag conf
O=C(NCC(=O)N(c1cccnc1)C(C(=O)NC1CCCC1)c1ccccc1)c1ccco1 (centres undefined)	0	-4	4	-1	3	2	.
O=C(OCn1ncc(Cl)c(Cl)c1=O)c1ccccc1Cl	13	51*	22	.	.	31	.
COCCNC(=O)Cn1cc(/C=C(\C#N)C(=O)NC2CCCC2)c2ccccc21	-3	-14	2	-4	-11	5	.
Cc1ccc(Nc2nc(NCc3ccco3)c3ccccc3n2)cc1	-11	-22	-18	14*	-36	-5	19
O=S(=O)(c1ccc(OCC(O)CN2CCCC2)cc1)N1CCOCC1 (centres undefined)	-2	-5	10	1	5	-3	.
COc1ccc(C(=O)N2CCC(C(=O)N3CCN(c4ccccc4)CC3)CC2)cc1	2	22	15	-2	-17	11	.
O=C(Nc1ccc(NC(=O)c2ccc([N+](=O)[O-])cc2[N+](=O)[O-])cc1)c1ccco1	3	-6	-20	11*	-19	-11	11
CCCCc1cc(O)c(CCCC)c(O)c1	-5	2	12	13*	-25	-17	21
CN1CCCC1(C)C(=O)NCc1ccc(F)cc1Cl (centres undefined)	-1	-6	.	.	.	-7	.
CCCCSc1nc(O)c(C2OC(=O)c3c2ccc(OC)c3OC)c(=O)n1-c1ccccc1 (centres undefined)	-2	-3	18	-4	-12	15	.
O=C(/C=C/c1ccccc1)c1ccccc1	5	5	9	-3	14	-2	.
Cc1cc(N/N=C/c2ccc(O)cc2)c2cccc(C)c2n1	-12	13	21	11	-2	-8	.
CCN(CC)CCC(=O)N1C/C(=C/c2ccccc2)C(=O)/C(=C\c2ccccc2)C1	0	52*	66*	.	.	62*	.
COc1ccc(CC2(CO)CCN(C/C=C/c3ccccc3OC)CC2)cc1	7	2	17	-4	-1	-3	.
CC(=O)NC(=S)Nc1ccc(NC(=S)NC(=O)c2cccs2)cc1	10	-5	34	-11	18	23	.
CCCCOc1ccc(NC(=O)CCSc2nccn2C)cc1	-4	-1	-1	-1	-3	-7	.
N/C(Cc1ccccc1)=N\OC(=O)c1cccc2ccccc12	0	15	6	12*	-33	-26	37
O=C(Cc1ccc([N+](=O)[O-])cc1)Nc1cccc(C(=O)N2CCCCC2)c1	-5	-8	4	-2	-3	-6	.
Cc1nnc(N2CCCC(C(=O)Nc3cc(F)ccc3F)C2)c2nn(-c3ccccc3)c(C)c12 (centres undefined)	2	-10	4	21*	-20	0	30
C=C(C)c1cccc(C(C)(C)NC(=O)Nc2nnc(C(C)C)s2)c1	-1	17	5	2	-10	5	.
COC(=O)Cn1cc(/C=C(/C#N)C(=O)N2CCOCC2)c2ccccc21	1	-11	0	12*	-5	5	6
O=C(Cn1ncc2c([nH]c3ccccc32)c1=O)Nc1ccc(CN2CCCCC2)cc1	-4	-9	5	91*	-13	-7	0
COc1ccc(NC(=O)c2cc(-c3ccc(C)o3)nc3ccccc23)c(OC)c1	-1	-14	5	-1	15	10	.
O=C(Nc1ccon1)Nc1ccc(F)cc1F	4	-6	0	0	7	-6	.
COc1ccc(C(O)c2ncc(-c3ccccc3Cl)[nH]2)cc1 (centres undefined)	0	-7	.	.	.	-7	.
SMILES	HTR2A ag	EBI2 block	CCR6 antag	APJ agonist	APJ antagonist	CXCR6 block	APJ ag conf
CC(=NNc1ccc2ccccc2n1)c1ccccc1O	-4	15	.	.	.	56*	.
Cn1c(N2CCOCC2)c(/C=N/OC(=O)c2ccc(F)cc2)c2ccccc21	-2	0	1	17*	-48	-6	39
CC(=O)c1cnn(-c2ccccc2)c1C	3	-1	17	-4	18	-2	.
Cc1cnccc1CN(C)Cc1nc(Cc2ccccc2Cl)no1	0	12	-6	-1	-16	-3	.
CCOc1ccc(Nc2nc(NCC3CCCO3)c3ccccc3n2)cc1 (centres undefined)	-6	66*	-3	13*	-25	8	29
COc1ccc(-c2ccc3c(c2)S(=O)(=O)c2cccc(C(=O)NC4CCCC4)c2C3=O)cc1OC	0	-21	-3	9.0*	1	3	11
Cc1cccc(C(=O)OCc2cc(=O)oc3c(C)c(C)ccc23)c1O	0	8	-6	24*	11	9	8
COc1ccc(C(=O)/C=C/C(=O)N(CC(=O)NC2CCCCC2)Cc2ccc(F)cc2)c(O)c1	0	30	98*	.	.	60*	.
CC(C(=O)O)C(=O)O	-5	2	2	8	1	3	.
COC(CNC(=O)c1ccc2c3c(onc13)-c1ccccc1C2=O)OC	-5	13	.	8	-6	56*	.
CN(C(=O)c1cccc(NC(=O)Cc2ccc(NC(=O)C3CCCN(C(=O)C4CCC4)C3)cc2)c1)C1CCCC1 (centres undefined)	5	3	10	.	.	3	.
N/C(Cc1ccc(Cl)c(Cl)c1)=N\OC(=O)c1ccc(Br)o1	-3	-7	-2	21*	-36	-8	18
O=C(NCCc1cn2ccccc2n1)c1cc(COc2ccc3ncccc3c2)on1	7	6	-21	31*	-13	-3	4
CC(C)C[C@@H](C(=O)NC1CCN(Cc2ccccc2)CC1)N1C(=O)N2CCc3c([nH]c4ccccc34)[C@@]2(C)C1=O	-7	14	21	24*	16	9	25
Cc1nc2ccccc2c(=O)n1-c1ccc(NS(=O)(=O)c2ccc(F)cc2)cc1	-2	-11	-4	-1	-37	6	.
COc1cc(/C=N/Nc2nc(-c3ccc(S(=O)(=O)N(C)C)cc3)cs2)ccc1O	5	10	-17	21*	-70	-18	32
COc1cc(CCN(C(=O)c2cc3ccccc3[nH]2)C(C)c2nc3ccccc3[nH]2)cc(OC)c1 (centres undefined)	-9	-8	.	.	.	0	.
CS(=O)c1nc(-c2ccc(Br)cc2)cc(-c2ccccc2)c1C#N (centres undefined)	-4	64*	10	36*	-6	-16	18
CC(C)C(=O)N1CCN(c2ccc(NC(=O)COc3ccccc3[N+](=O)[O-])cc2)CC1	12	-15	-6	16*	-21	-5	54*

Screening results from PubChem.
